# Screening data: PubChem BioAssay, several laboratories
# OXTR potentiate = potentiators of human oxytocin receptor | P30559 | CHO-OTR cells, Fluo-8 calcium fluorescence, potentiator mode; 0% = oxytocin EC15, 100% = EC100 | activation, % at 3 µM | 0.061% of 320,000 active;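 active means activation above that plate's cutoff, the mean activation of tested compounds plus 3 SD, cut at about 6.6% in these data, passing the limit was not always enough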;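 further: 100% uses oxytocin at 75 nM as the full agonist control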
# Target sequence (P30559 whole entry, looked up): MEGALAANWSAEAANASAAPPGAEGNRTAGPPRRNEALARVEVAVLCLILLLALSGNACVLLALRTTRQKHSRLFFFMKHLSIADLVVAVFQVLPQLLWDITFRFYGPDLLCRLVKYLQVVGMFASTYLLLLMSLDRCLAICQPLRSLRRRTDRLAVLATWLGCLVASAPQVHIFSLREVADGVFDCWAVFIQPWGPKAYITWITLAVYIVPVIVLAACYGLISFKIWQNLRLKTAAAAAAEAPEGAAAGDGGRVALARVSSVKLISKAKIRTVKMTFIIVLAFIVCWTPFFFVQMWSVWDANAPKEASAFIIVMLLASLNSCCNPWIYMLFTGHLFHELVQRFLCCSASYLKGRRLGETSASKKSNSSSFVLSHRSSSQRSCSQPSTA
#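 Assay system: CHO cell line stably expressing human OTR | Also added: Oxytocin at about EC15, sub-maximal agonist stimulus | Times: Compound 6 min at room temperature before oxytocin, 100 s read | Measured by: Fluo-8 intracellular calcium fluorescence, ex 470-495, em 515-575 nm | Controls: EC15 oxytocin alone as 0%, 75 nM oxytocin as 100%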
# V1R ag counter = counter-screen for oxytocin receptor agonists: human V1a receptor agonists. AID 2797. activation, % at 3 µM. 0.25% of 320,000 active. CHO-V1R cells, Fluo-8 calcium fluorescence, agonist mode; 0% DMSO, 100% 3 nM vasopressin;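 active means activation above the mean activation of all tested compounds plus 3 SD, per screening run, cut at about 20% in these data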;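 further: signal is peak over basal fluorescence ratio across a 100 second FLIPR read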
# OXTR agonist = human OXTR agonism; 0.32% of 320,000 active; CHO-OTR cells, Fluo-8 calcium fluorescence; normalized: DMSO 0%, oxytocin 100%; activation, % at 3 µM; P30559;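 active means activation above the mean of all tested compounds plus 3 SD, cutoff set per screening run, cut at about 20% in these data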;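 further: peak over basal fluorescence ratio from a 100 s FLIPR kinetic read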
# TRPN1 ag = agonists of zebrafish TRPN1 channel | HEK293 zebrafish TRPN1-YFP, Fluo-8 calcium fluorescence; 100% = response to 87 µM carbachol | activation, % at 3 µM | 0.18% of 220,000 active;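 active means activation above its plate's cutoff, the mean activation of test wells on that plate plus 3 SD, cut at about 19% in these data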;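 further: 0% = DMSO alone and 100% = 87 µM carbachol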
#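 Material – zebrafish TRPN1-YFP in HEK293 cells · Doses – 3 µM single point · Schedule – dye 1 h 37 °C plus 30 min RT · Signal – Fluo-8 calcium fluorescence, excitation 470-495 nm, emission 515-575 nm · Read-out – % activation versus carbachol response · Control set – carbachol high, DMSO low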
# CRFBP-R2 agonist = CRF-BP/CRF-R2 complex agonism; HEK293 CRF-R2/CRF-BP, calcium dye fluorescence (FLIPR); percent of saturating CRF peptide response; activation, % at 13.2 µM; 0.46% of 350,000 active; AID 588473;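 active means activation of at least 50%, plus an integration ratio under a set limit after plate pattern correction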;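 further: plate controls were neutral control wells without compound for no effect and CRF at EC100 for full effect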
# TRPML3 agonist = human mucolipin-3 channel agonism; Q8TDD5; HEK293 TRPML3-YFP, Fluo-8 calcium fluorescence; 100% = the carbachol control signal; activation, % at 3 µM; 0.29% of 220,000 active; AID 1448;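 active means activation above its plate's cutoff, the mean activation of the plate's test wells plus 3 SD, cut at about 12% in these data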;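 further: 0% = DMSO only wells and 100% = carbachol wells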
#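 Material: TRPML3-YFP stable HEK293 cells | Dosing: One concentration, 3 µM nominal, 0.3% DMSO | Timing: 125 s total fluorescence read per well | Technique: Fluo-8 calcium dye fluorescence, ex 470-495, em 515-575 nm | Measure: Percent activation from peak-to-basal fluorescence ratio, scaled between DMSO and carbachol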
# Starred values were filed as active, the others as inactive; . = not tested or not shown. Compounds with a hit are over-represented: about 0.83% of the library has one in this group of screens.
SMILES,OXTR potentiate,V1R ag counter,OXTR agonist,TRPN1 ag,CRFBP-R2 agonist,TRPML3 agonist
COc1ccc(OC)c(/C=c2\sc3nc(-c4cccs4)nn3c2=O)c1,1.7,0.8,1.1,0.6,174.8*,0.2
C=CCn1cc(/C=C/c2cc[n+](C)cc2)c2ccccc21,-0.3,6.1,2.9,.,77.1*,.
CCN(CC)c1ccc2cc(C(N)=O)c(=N)oc2c1,-12.4,0.8,0.8,0.5,258.2*,0.8
Cc1ccsc1/C=C1\Oc2cc(O)ccc2C1=O,.,.,.,.,72.4*,.
CN(C)c1ccc(/C=C(/C#N)C(=O)Nc2nc3c(s2)CCN(Cc2ccccc2)C3)cc1,.,.,.,.,157.7*,.
O=C(NCc1ccccn1)c1nc(Cn2ccc([N+](=O)[O-])n2)no1,-9.6,-0.2,-0.5,.,-0.1,.
Cc1cccc(NC(=O)C2CC2c2ccccc2)c1C (configuration not stated),-12.5,-1.1,-2.1,.,70.0*,.
CN1/C(=C\C=C(C#N)C#N)C(C)(C)c2ccccc21,-0.4,-0.2,-0.9,1.6,84.1*,0.4
C(=N\Nc1cc(N2CCCCC2)ncn1)/c1ccco1,-1.0,-1.1,-1.5,.,-2.7,.
Cc1nc(NC(=O)C(C)(C)C)sc1-c1csc(N)n1,.,.,.,.,0.1,.
CCCN1C(=O)/C(=C/c2ccc(N3CCOCC3)cc2)NC1=S,-34.7,31.0*,24.9*,24.4*,171.1*,12.2*
O=C(NCc1ccco1)C1CC(c2ccccc2O)=NO1 (configuration not stated),-12.2,0.2,-0.1,-1.7,76.7*,-0.6
CCOc1ccc(C(C(=O)NC2CCCCC2)N(CCOC)C(=O)c2snc(C(N)=O)c2N)cc1 (configuration not stated),-11.8,0.2,-1.2,.,-0.6,.
CN(C)c1ccc(/C=C/C(=O)c2cccc(Br)c2)cc1,-9.8,154.7*,94.4*,163.5*,277.8*,91.9*
CCc1ccccc1N=Cc1c(C)c(C#N)c2[nH]c3ccccc3n2c1=O,.,.,.,.,164.8*,.
Cc1ccc(OCC(=O)NNC(=S)NC(=O)c2ccc(Br)o2)c(C)c1,.,.,.,.,51.2*,.
O=C(OCC(=O)N1CCCC1=O)C1CCN(S(=O)(=O)c2c(Cl)cccc2Cl)CC1,-4.7,1.3,0.7,.,-1.0,.
CCOC(=O)C1CCCN(C(=O)C2c3ccccc3Oc3ccccc32)C1 (configuration not stated),-4.5,34.8*,43.7*,-0.1,2.6,-0.1
CC1(C)C(=O)OC(c2cccn2-c2ccc([N+](=O)[O-])cc2)C2(CCCCC2)C1=O (configuration not stated),1.3,1.1,-0.8,1.6,263.1*,0.0
O=C1NC(=O)C2(N1)C(=O)c1cccc3cccc2c13 (configuration not stated),.,.,.,.,84.6*,.
O=C(COC(=O)CNC(=O)c1ccccc1Cl)Nc1ccccc1Cl,1.6,0.8,0.6,.,-2.7,.
C[C@H](CO)N1C[C@H](C)[C@H](CN(C)Cc2ccc(Oc3ccccc3)cc2)Oc2cc(Br)ccc2S1(=O)=O,.,.,.,.,0.1,.
CCCCc1c(C)c(C#N)c2[nH]c3ccccc3n2c1=O,-29.3,4.4,5.0,1.5,9.9,1.1
Cc1nc(N)nc(N)c1-c1ccc([N+](=O)[O-])cc1,.,.,.,.,1.9,.
CCCOc1ccc(C(F)(F)F)cc1NC(=O)CCc1c(C)noc1C,-6.6,-1.2,-1.8,.,0.3,.
SMILES,OXTR potentiate,V1R ag counter,OXTR agonist,TRPN1 ag,CRFBP-R2 agonist,TRPML3 agonist
CCNC(=O)c1c(NC(=O)c2cc(-c3cc(C)cc(C)c3O)n[nH]2)sc2c1CCCC2,.,.,.,.,0.8,.
CCNc1c(NC(=O)C2CCC(C)CC2)c(=O)oc2ccccc12 (configuration not stated),-8.8,1.2,2.3,.,-0.5,.
Cc1ccc(C)c(S(=O)(=O)N2CCN(C(=O)CCC(=O)NCc3ccc(Cl)cc3Cl)CC2)c1,.,.,.,.,0.8,.
Cn1c(SCC(=O)NCC2CCCO2)nnc1-c1ccco1 (configuration not stated),2.5,0.9,-0.2,.,-0.3,.
O=C(CN1Cc2ccccc2C1=O)Nc1ccc2c(c1)OCCO2,-3.5,0.8,0.6,.,0.1,.
O=P(CCCCCCCCCP(=O)(c1ccccc1)c1ccccc1)(c1ccccc1)c1ccccc1,-21.5,23.7*,20.0*,-1.9,-1.3,-1.0
CCN(CC)c1ccc(/C=C2\C(=N)N3N=C(CC(=O)N4CCOCC4)SC3=NC2=O)cc1,-5.8,5.3,6.8,.,109.3*,.
COCCCNC(=O)C[C@H]1C[C@H](C(=O)N2CCCCC2)[C@@]2(C)c3[nH]c4cc(-c5ccco5)ccc4c3CCN2C1=O,.,.,.,.,0.6,.
CC(C)C(NC(=O)c1ccccc1)C(=O)N1CCCCCC1 (configuration not stated),-3.7,0.7,0.4,.,1.1,.
Cc1cc2nc3c(=O)[nH]c(=S)[nH]c3nc2cc1NC(=O)C(F)(F)F,-16.7,80.0*,55.0*,.,17.2,.
CC(C)c1ccc(NC(=S)NN2CCOCC2)cc1,-2.0,0.9,-0.6,2.0,83.1*,1.3
O=C(COC(=O)c1c(F)cccc1Cl)NC(=O)Nc1ccc2c(c1)OCCO2,-4.5,1.7,1.4,.,-0.2,.
CCN1C(N(C)CCc2c[nH]c3ccccc23)=N[C@@H](c2cccc(C(F)(F)F)c2)C(C(=O)OC)=C1C,-10.1,6.8,22.7*,.,12.0,.
CCN(CC)c1ccc(C=C2C(=O)OC(c3ccccc3)OC2=O)cc1 (configuration not stated),-6.4,1.0,1.4,0.2,2.2,0.9
CCCN1C(=O)/C(=C/c2ccc(OCC(=O)OCC)cc2)NC1=S,.,.,.,10.8,0.7,2.0
Cc1ccc(S(=O)(=O)N2CCC(=O)N(C(COCc3cccc(C)c3)Cc3ccccc3)CC2)cc1 (configuration not stated),-9.5,2.1,-0.2,13.4,13.5,5.5
CC1(C)C2CC[C@]3(C)C(CC=C4[C@@H]5C[C@@](C)(CO)[C@@H]6C[C@@]5(CC[C@]43C)C(=O)O6)[C@@]2(C)CC[C@@H]1O (some centres not stated),-1.3,-1.2,-0.3,.,-1.6,.
O=C(Nc1ncc(S(=O)(=O)c2ccc([N+](=O)[O-])cc2)s1)c1cccc2ccccc12,-20.5,26.8*,31.7*,0.7,112.4*,1.2
